# In the library only some 1.3% were active in any assay of this set; here they are far more common.
# CHT allo act: allosterically activates the human high affinity choline transporter; Q9GZV3; CHT-expressing cells, membrane potential dye, choline EC20; active compounds read high; LV-AA mutant CHT in HEK293 cells; B-score at 10 µM; actives 0.49% (n = 310,000);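 active means initial fluorescence not abnormally high and integrated response B-score, plate-corrected, over 3 SD above library mean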
# procasp7 counter: counter-screen for procaspase-3 activators: activators of human procaspase-7 | activation, % at 8.5 µM | recombinant procaspase-7, Ac-DEVD-pNA absorbance 405 nm; D23A/D198A/D206A triple mutant, cannot self-cleave; scale: DMSO 0, 5 µM enzyme 100 | P55210 | actives 0.093% (n = 330,000);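 active means percent activation above the screen-wide mean plus 3 SD, cut at about 25% in these data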
# Target sequence (P55210 whole entry D23A/D198A/D206A): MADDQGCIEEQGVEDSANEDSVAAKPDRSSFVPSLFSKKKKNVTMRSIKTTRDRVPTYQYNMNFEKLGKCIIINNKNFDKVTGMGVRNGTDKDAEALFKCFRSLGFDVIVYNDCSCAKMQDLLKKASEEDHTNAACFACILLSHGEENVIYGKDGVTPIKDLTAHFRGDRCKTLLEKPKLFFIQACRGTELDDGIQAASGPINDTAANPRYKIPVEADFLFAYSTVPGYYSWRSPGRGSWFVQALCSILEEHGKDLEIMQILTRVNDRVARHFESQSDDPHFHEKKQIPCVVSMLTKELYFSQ
#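 buffer or medium = Zinc-free HEPES/NaCl buffer, pH 7.4 | material = Procaspase-7 triple mutant (PC-7 D3A) | input = 2 µM procaspase-7 mutant as dispensed | signal = Epi-absorbance of released pNA at 405 nm, two timepoints | timing = 1 h preincubation, 2 h reaction | replicates = singlicate compound testing | evaluation = % activation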
# CHT inh: human CHT choline transport inhibition; CHT-expressing cells, membrane potential dye, choline response; active compounds read low; B-score at 10 µM; actives 0.86% (n = 310,000);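 active means B-score over 3 SD under the library average, and starting fluorescence ratio not unusually high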;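 further: choline stimulus applied at its EC90 after an EC20 pre-addition; B-score computed on integrated fluorescence ratio after choline addition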
# procasp3 activ: activators of human procaspase-3. P42574. recombinant procaspase-3 D3A, Ac-DEVD-pNA absorbance 405 nm. activation, % at 8.5 µM. actives 0.11% (n = 330,000). AID 463141;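 active means activation above the mean of all tested compounds plus 3 SD, cut at about 21% in these data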;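 further: 0% = DMSO alone and 100% = DMSO wells spiked with extra 5 µM PC-3 D3A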
# Target sequence (P42574 whole entry D9A/D28A/D175A): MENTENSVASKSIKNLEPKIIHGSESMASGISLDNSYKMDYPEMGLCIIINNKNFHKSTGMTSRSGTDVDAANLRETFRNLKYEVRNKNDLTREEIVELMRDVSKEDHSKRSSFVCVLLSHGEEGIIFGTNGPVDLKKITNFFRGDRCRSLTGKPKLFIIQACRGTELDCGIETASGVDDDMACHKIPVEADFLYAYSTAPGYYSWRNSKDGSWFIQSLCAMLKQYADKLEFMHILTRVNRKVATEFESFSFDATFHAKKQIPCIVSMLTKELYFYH
#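 material = Procaspase-3 D3A mutant | probe or stimulus = Ac-DEVD-pNA | compound = single dose, 8.5 µM nominal compound, 0.8% DMSO | timing = 1 h preincubation, 2 h reaction | measured by = 405 nm absorbance of p-nitroaniline, reads at 0 and 120 min | benchmarks = DMSO-only low control, 5 µM PC-3 D3A high control | repeats = singlicate, each compound tested once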
# CHT activ conf: human CHT activation, confirmatory screen; shares compounds with CHT allo act; CHT-expressing cells, membrane potential dye fluorescence (FDSS); % of choline EC20–EC90 response window; HEK293 expressing CHT LV-AA mutant; choline added at its EC20; activation, % at 10 µM; actives 91% (n = 2,500);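 active means primary screen active, with duplicate mean activation above negative control mean plus 3 SD, cut at about 11% in these data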
# HEK293 MP dye: CHT activator counter-screen hit in parental HEK293 cells | shares compounds with CHT allo act | membrane potential dye fluorescence (FDSS); measured after EC20 choline addition | ratio readout change at 10 µM, hits read low | actives 62% (n = 2,500) | AID 623908;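 active means duplicate-averaged ratio beyond 3 SD from buffer wells, up or down, though filed actives are nearly all decreases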
# Numbers without * were called inactive; i = inactive; . = no result shown.
SMILES,CHT allo act,procasp7 counter,CHT inh,procasp3 activ,CHT activ conf,HEK293 MP dye
Cc1cc(N2CCOCC2)c2c(N)c(C)cc(C)c2n1,12*,6,i,0,58*,-78*
CCn1c(CNC(=O)c2cccs2)n[nH]c1=S,i,-2,i,-2,.,.
C#CC[N+]1(CC#Cc2ccc(C#CC[N+]3(CC#C)CCOCC3)cc2)CCOCC1,i,6,i,2,38*,-41*
C/C(CCC(C)C)=N\Nc1cc(C)c2ccccc2n1,7.4*,10,i,9,52*,i
CCCC#CCN1CCN(C23CC4CC(CC(C4)C2)C3)CC1,i,-5,i,-5,.,.
O=C(O)CCCCCN=Cc1c(O)c2ccccc2oc1=O,i,6,i,-9,.,.
COc1ccc(C(=O)Nc2nnc(Cc3ccc(OC)c(OC)c3)s2)cc1,i,-18,i,4,.,.
CCN1CCN(c2ccc(S(=O)(=O)N3CCCCC3)cc2NC(=O)/C=C/c2cccc(OC)c2OC)CC1,i,-7,i,-1,41*,-31*
CN1CCN(c2nc(-c3cccs3)nc3ccccc23)CC1,i,6,i,3,39*,-65*
Cc1c(O)c(CN2CCCC2)cc2c3c(c(=O)oc12)CCC3,9.8*,8,i,5,37*,-72*
COc1cc(-c2noc(C)c2C#Cc2ccccn2)cc(OC)c1OC,9.5*,-8,i,-4,30*,i
O=C(c1ccc(NS(=O)(=O)c2ccc3[nH]c(=O)[nH]c3c2)cc1)N1CCN(c2ccccc2O)CC1,i,8,i,10,.,.
Cc1ccc(O)c(C(=O)c2cnn(C(=O)Cc3csc(C)n3)c2)c1,i,15,i,7,37*,-43*
CCOC(=O)Cn1nc(-c2ccccc2)c2cnc3ccc(CC)cc3c21,i,13,i,2,.,.
O=C(N/N=C/c1ccco1)c1cc(-c2cccc(Br)c2)nc2ccccc12,i,5,i,6,.,.
Nc1cc(-c2ccccc2)n2c(n1)nc1ccccc12,i,7,i,4,.,.
COC(=O)c1ccc(CC(=O)c2nc3ccccc3s2)cc1,i,-7,i,14,.,.
C/C(=N/OCC(=O)Nc1ccc(C)cc1C)c1cccs1,i,0,i,-10,.,.
CCN(CC)CCCN(C(=O)c1cccs1)c1nc(-c2ccc(OC)cc2)cs1,6.3*,7,i,7,48*,-47*
Cc1ccc(Cl)cc1NC(=O)NCc1cccnc1,i,.,i,.,.,.
Cc1c(OCc2ccc(C(=O)O)o2)ccc2c3c(c(=O)oc12)CCC3,i,3,i,12,39*,-25*
CC(C)CN(CC(C)C)C(=O)Nc1ccccc1F,i,-5,i,0,.,.
COC(=O)c1ccc(CSc2nc3ccccc3c(=O)n2-c2ccccc2)o1,8.6*,0,i,4,19*,i
S=c1nc(-c2cccc(Cl)c2)[nH][nH]1,i,-7,i,-10,.,.
CN1CCN(C(=O)CCN2C(=O)c3ccccc3C2=O)CC1,i,8,i,3,.,.
SMILES,CHT allo act,procasp7 counter,CHT inh,procasp3 activ,CHT activ conf,HEK293 MP dye
O=C(Nc1cccnc1)c1ccc(COc2cc(Cl)ccc2Cl)o1,i,1,i,-11,.,.
Cc1ccn2cc(-c3cccc([N+](=O)[O-])c3)nc2c1,i,2,i,6,39*,-46*
COc1ccc(-c2[nH]ncc2CNCc2cc(C)n(C)n2)c(F)c1,7.8*,2,i,5,45*,-60*
CN1CCN(NC(=O)c2cc(-c3ccc(Cl)s3)nc3ccccc23)CC1,i,-3,i,-4,7,-37*
CN=Cc1c(NC)nc2c(C)cccn2c1=O,9.3*,15,i,7,43*,-27*
CCOC(=O)c1c(CN2CCN(C)CC2)n(C)c2cc(Br)c(OC)cc12,i,5,i,1,39*,-55*
O=c1oc2ccccc2cc1-c1cn2cccnc2n1,i,-3,i,4,20*,-33*
COc1ccccc1CCCNC(=O)C1CCC(=O)N(CCCN2CCCC2=O)C1 (stereo unspecified),i,-6,i,-2,.,.
CCOC(=O)C1CCN(C(=O)Cc2c(F)cccc2Cl)CC1,i,5,i,-2,.,.
CCCCN1C2CCCC1CC(NC(=O)c1cccc(OC)c1)C2 (stereo unspecified),i,13,i,5,.,.
CCC(C)(C)n1nnnc1C(c1ccccc1)N1CCc2ccccc2C1 (stereo unspecified),6.3*,-12,i,2,32*,i
CCOC(=O)N1CCN(Cc2cc(=O)oc3cc4c(cc23)CCC4)CC1,i,-7,i,6,.,.
CCN(CC)CCSc1nnc2c3ccccc3n(CCc3ccccc3)c2n1,8.5*,-6,i,2,31*,-35*
Oc1ccccc1CNc1nc2ccccc2n1CCN1CCCCC1,i,1,i,8,.,.
Cc1cc(N2CCN(S(=O)(=O)c3ccc(Cl)c(Cl)c3)CC2)c2ccccc2n1,i,5,i,3,.,.
Cc1ccc(S(=O)(=O)N2CCCCC2)cc1C(=O)NCCCN1CCOCC1,i,0,i,7,.,.
CCOC(=O)c1c(N=CN(C)C)c2cc([N+](=O)[O-])cnc2n1C,i,3,i,1,38*,-46*
Cc1cc[n+](-c2ccccc2)c2ccccc12,7*,1,i,-1,32*,-44*
CC(C)CN1CCC(=O)N([C@H](CSc2ccccc2)Cc2ccccc2)CC1,13*,-2,i,0,42*,i
O=c1[nH]c(=S)n(C2CCCCC2)c(O)c1C=NCCN1CCOCC1,i,-3,i,-7,.,.
CCN(Cc1ccncc1)C(=O)c1cc(COc2ccc(OC)cc2Cl)on1,i,5,i,14,.,.
Cc1cc[n+](CC(=O)c2ccccc2)c2ccccc12,6.6*,17,i,3,34*,-36*
Cc1c(OCC(=O)NCCCN2CCCC2=O)ccc2c3c(c(=O)oc12)CCC3,i,1,i,3,36*,-30*

# Screening data: PubChem BioAssay, several laboratories
